Experiments:
Type in all cases: functional, cell-based
HeLa = test: Antiproliferative activity against human HeLa cells after 72 hrs by MTT assay
Procedure, shortened: (§1)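 Cells seeded at 8000 per well in 96-well plates, exposed to compound for 72 h. MTT added at 0.5 mg/mL final and incubated 4 h. Formazan dissolved in DMSO, absorbance read at 570 nm. IC50 is the concentration giving 50% reduction in cell growth, reported as the mean of three repeated experiments.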

[1] = Antiproliferative activity against human LM7 cells after 72 hrs by MTT assay; settings: LM7, 72 h; procedure, shortened: as §1
[2] = Antiproliferative activity against human MDA-MB-435S cells after 72 hrs by MTT assay; procedure, shortened: as §1
SW480 = test: Antiproliferative activity against human SW480 cells after 72 hrs by MTT assay; settings: SW480, 72 h; procedure, shortened: as §1
HEp-2 = test: Antiproliferative activity against human Hep2 cells after 72 hrs by MTT assay; settings: HEp-2, 72 h; procedure, shortened: as §1
MCF7 = test: Antiproliferative activity against human MCF7 cells after 72 hrs by MTT assay; settings: MCF7, 72 h; procedure, shortened: as §1

`O=c1cc(CSC(=S)N2CCCC2)oc2ccccc12` gave an IC50 (HeLa) of 23.1 µM, an IC50 [1] of 40 µM and an IC50 [2] greater than 30 µM. The IC50 (SW480) was 23.4 µM, the IC50 (HEp-2) was 9.1 µM and the IC50 (MCF7) was 35.8 µM.
Work on `CCOC(=O)c1cc(=O)c2cc(CSC(=S)N(C)c3ccccc3)ccc2o1` yielded an IC50 (HeLa) of 18.1 µM, an IC50 [1] greater than 25 µM and an IC50 [2] of 13.5 µM. For the same compound, the IC50 (SW480) was greater than 25 µM and the IC50 (MCF7) was greater than 25 µM.
For `O=c1cc(CSC(=S)N(CCCl)CCCl)oc2ccccc12`, the IC50 (HeLa) was greater than 25 µM, the IC50 [1] was greater than 25 µM and the IC50 [2] was 3.7 µM. The IC50 (SW480) was 25.1 µM, the IC50 (HEp-2) was 15.6 µM and the IC50 (MCF7) was greater than 25 µM.
`COc1ccc2c(=O)cc(CSC(=S)N3CCCCC3)oc2c1` showed an IC50 (HeLa) of 11.9 µM, an IC50 [1] of 5 µM and an IC50 [2] of 1.5 µM. For the same compound, the IC50 (SW480) was 2.3 µM, the IC50 (HEp-2) was 1.5 µM and the IC50 (MCF7) was 10 µM.
With `CC(C)N(C(=S)SCc1cc(=O)c2ccccc2o1)C(C)C` the IC50 [1] was greater than 25 µM, the IC50 [2] was greater than 40 µM and the IC50 (SW480) was greater than 40 µM. For the same compound, the IC50 (HEp-2) was 13.6 µM and the IC50 (MCF7) was 31.7 µM.
In the case of `CN(C(=S)SCc1coc2ccccc2c1=O)c1ccccc1`, the IC50 (HeLa) is reported as greater than 25 µM, the IC50 [1] is reported as greater than 25 µM and the IC50 [2] is reported as greater than 25 µM. The IC50 (SW480) was greater than 25 µM, the IC50 (HEp-2) was greater than 25 µM and the IC50 (MCF7) was greater than 25 µM.
For `COc1ccc2c(=O)c(CSC(=S)N3CCCCC3)coc2c1`, the IC50 (HeLa) was 3.5 µM, the IC50 [1] was 4.7 µM and the IC50 [2] was 0.93 µM. For the same compound, the IC50 (SW480) was 6.7 µM, the IC50 (HEp-2) was 4.3 µM and the IC50 (MCF7) was greater than 40 µM.
`O=c1cc(CSC(=S)N2CCOCC2)oc2ccc(Cl)cc12` gave an IC50 (HeLa) of 33.3 µM, an IC50 [1] greater than 25 µM and an IC50 [2] greater than 25 µM. For the same compound, the IC50 (SW480) was greater than 25 µM, the IC50 (HEp-2) was 20.6 µM and the IC50 (MCF7) was greater than 25 µM.
For `Cc1ccc2occ(CSC(=S)N(C(C)C)C(C)C)c(=O)c2c1`, the IC50 (HeLa) was 1.4 µM, the IC50 [1] was 6.3 µM and the IC50 [2] was 0.24 µM. For the same compound, the IC50 (SW480) was greater than 25 µM, the IC50 (HEp-2) was 0.7 µM and the IC50 (MCF7) was 6.6 µM.
With `O=c1c(CSC(=S)N2CCCC2)coc2ccccc12` the IC50 (HeLa) was greater than 25 µM, the IC50 [1] was 6 µM and the IC50 [2] was 3.8 µM. It also gave an IC50 (SW480) of 2.3 µM, an IC50 (HEp-2) of 3.6 µM and an IC50 (MCF7) greater than 25 µM.
Work on `COc1ccc2c(=O)cc(CSC(=S)N(C(C)C)C(C)C)oc2c1` yielded an IC50 (HeLa) greater than 25 µM, an IC50 [1] of 19.1 µM and an IC50 [2] of 22.1 µM. For the same compound, the IC50 (SW480) was 7.2 µM, the IC50 (HEp-2) was 7.6 µM and the IC50 (MCF7) was greater than 25 µM.
For `O=c1c(Cl)c(CSC(=S)N2CCOCC2)oc2ccccc12`, the IC50 (HeLa) was 4.5 µM, the IC50 [1] was 19.2 µM and the IC50 [2] was 4.1 µM. For the same compound, the IC50 (SW480) was 1.8 µM, the IC50 (HEp-2) was 9 µM and the IC50 (MCF7) was 11.1 µM.
In the case of `COc1ccc2c(=O)c(CSC(=S)N3CCCC3)coc2c1`, the IC50 (HeLa) is reported as 12.1 µM, the IC50 [1] is reported as 6 µM and the IC50 [2] is reported as 1.8 µM. For the same compound, the IC50 (SW480) was 4.8 µM, the IC50 (HEp-2) was 3.1 µM and the IC50 (MCF7) was 34.1 µM.
`Cc1ccc2occ(CSC(=S)N3CCCCC3)c(=O)c2c1` showed an IC50 (HeLa) greater than 25 µM, an IC50 [1] of 5.1 µM and an IC50 [2] of 1.7 µM. The IC50 (SW480) was greater than 25 µM, the IC50 (HEp-2) was 0.9 µM and the IC50 (MCF7) was 0.8 µM.
`CC(C)N(C(=S)SCc1coc2ccccc2c1=O)C(C)C` gave an IC50 (HeLa) greater than 30 µM, an IC50 [1] of 21.9 µM and an IC50 [2] of 7.9 µM. The IC50 (SW480) was 6.8 µM, the IC50 (HEp-2) was 3 µM and the IC50 (MCF7) was greater than 30 µM.
Work on `Cc1ccc2occ(CSC(=S)N3CCOCC3)c(=O)c2c1` yielded an IC50 (HeLa) of 6.1 µM, an IC50 [1] of 14.3 µM and an IC50 [2] of 5.5 µM. It also gave an IC50 (SW480) of 3.8 µM, an IC50 (HEp-2) of 4 µM and an IC50 (MCF7) of 20.7 µM.
Work on `O=c1c(SC(=S)N2CCCCC2)coc2ccc(Cl)cc12` yielded an IC50 (HeLa) of 8.3 µM, an IC50 [1] greater than 25 µM and an IC50 [2] of 13.3 µM. For the same compound, the IC50 (SW480) was greater than 25 µM, the IC50 (HEp-2) was 12.2 µM and the IC50 (MCF7) was greater than 25 µM.
Work on `COc1ccc2c(=O)c(CSC(=S)N(C(C)C)C(C)C)coc2c1` yielded an IC50 (HeLa) of 5.4 µM, an IC50 [1] of 4.7 µM and an IC50 [2] of 1.8 µM. It also gave an IC50 (SW480) of 4.8 µM, an IC50 (HEp-2) of 8.9 µM and an IC50 (MCF7) greater than 40 µM.
Work on `CCOC(=O)c1cc(=O)c2cc(CSC(=S)N3CCOCC3)ccc2o1` yielded an IC50 (HeLa) greater than 25 µM, an IC50 [1] greater than 25 µM and an IC50 [2] greater than 25 µM. It also gave an IC50 (SW480) greater than 25 µM, an IC50 (HEp-2) greater than 25 µM and an IC50 (MCF7) greater than 25 µM.
`O=c1c(SC(=S)N2CCCCC2)coc2ccccc12` gave an IC50 (HeLa) of 9 µM, an IC50 [1] of 7.8 µM and an IC50 [2] of 17.4 µM. It also gave an IC50 (SW480) of 16.3 µM and an IC50 (HEp-2) of 5.8 µM.
`CC(C)N(C(=S)SCc1oc2ccccc2c(=O)c1Cl)C(C)C` gave an IC50 (HeLa) greater than 40 µM, an IC50 [1] greater than 40 µM and an IC50 [2] of 23.6 µM. It also gave an IC50 (SW480) of 18.1 µM, an IC50 (HEp-2) of 20 µM and an IC50 (MCF7) greater than 40 µM.
`COc1ccc2c(=O)cc(CSC(=S)N3CCOCC3)oc2c1` gave an IC50 (HeLa) greater than 25 µM, an IC50 [1] of 11 µM and an IC50 [2] of 3.4 µM. It also gave an IC50 (SW480) of 3.1 µM, an IC50 (HEp-2) of 3 µM and an IC50 (MCF7) greater than 25 µM.
Compound `CCOC(=O)c1cc(=O)c2cc(CSC(=S)N(C(C)C)C(C)C)ccc2o1` has an IC50 (HeLa) greater than 25 µM, an IC50 [1] greater than 25 µM and an IC50 [2] of 8.1 µM. The IC50 (SW480) was greater than 25 µM, the IC50 (HEp-2) was 15.9 µM and the IC50 (MCF7) was greater than 25 µM.

Source: ChEMBL document CHEMBL1153612, “Synthesis and antitumor activity of novel dithiocarbamate substituted chromones” (Eur J Med Chem, 2009)
